Laboratory results: ChEMBL document CHEMBL1158040, “Biological activities and 3D QSAR studies of a series of Delisea pulchra (cf. fimbriata) derived natural products” (J Nat Prod, 2006)
In brackets after ≈: the same amount, converted by molar mass. Activity calls are given as the source filed them. The rule behind the calls is not given here.

Test system: Mycobacterium tuberculosis
Experiment: Antimycobacterial activity against Mycobacterium tuberculosis at 128 uM
Assay type: functional, organism-based
Details: not given

| Structure (SMILES) | Activity |
| --- | --- |
| CCC[C@@H](O)C1=C(Br)/C(=C/Br)OC1=O | inactive |

Test system: Penicillium oxalicum
Experiment: Antimicrobial activity against Penicillium oxalicum at 5 ug
Assay type: functional
Details: read-out: IZ
How it was run: (§1)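 Direct bioautography: each compound is spotted onto TLC plates and the solvent evaporated. The test organism is then grown directly on the plate. Growth inhibition is scored at the spot as active (+) or very active (++). Where a number is given, it is the radius in mm of the inhibition zone around the spot.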

| Structure (SMILES) | zone of inhibition at 5 µg/disc [mm] |
| --- | --- |
| CCC[C@@H](O)C1=C(Br)/C(=C/Br)OC1=O | 26 |

Test system: Penicillium oxalicum
Experiment: Antimicrobial activity against Penicillium oxalicum at 10 ug
Assay type: functional
Details: read-out: IZ
How it was run: as §1

| Structure (SMILES) | zone of inhibition at 10 µg/disc [mm] |
| --- | --- |
| CCC[C@@H](O)C1=C(Br)/C(=C/Br)OC1=O | 27 |

Biological target: Human immunodeficiency virus type 1 reverse transcriptase (Human immunodeficiency virus 1) (UniProt Q72547)
Experiment: Inhibition of HIV1 RT at 200 uM
Details: not given
How it was run: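 HIV-1 reverse transcriptase inhibition was measured in an ELISA-based system.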

| Structure (SMILES) | Activity |
| --- | --- |
| CCC[C@@H](O)C1=C(Br)/C(=C/Br)OC1=O | inactive |

Test system: Plasmodium falciparum
Experiment: Antimalarial activity against chloroquine-sensitive Plasmodium falciparum D6 at 10 ug/ml
Assay type: functional
Details: not given

| Structure (SMILES) | Activity [%] |
| --- | --- |
| CCC[C@@H](O)C1=C(Br)/C(=C/Br)OC1=O | >50 |

Test system: Monocyte
Experiment: Inhibition of IL1 biosynthesis in human monocytes
Assay type: functional, cell-based
Details: not given

| Structure (SMILES) | IC50 [µM] |
| --- | --- |
| CCC[C@@H](O)C1=C(Br)/C(=C/Br)OC1=O | 1.5 |

Test system: Micrococcus luteus
Experiment: Antimicrobial activity against Micrococcus luteus at 0.1 ug
Assay type: functional, organism-based
Details: not given
How it was run: as §1

| Structure (SMILES) | Activity |
| --- | --- |
| CCC[C@@H](O)C1=C(Br)/C(=C/Br)OC1=O | inactive |

Test system: KB
Experiment: Cytotoxicity against human KB cells
Assay type: functional
Details: read-out: ED50 (the source's name)

| Structure (SMILES) | EC50 [µg/mL] |
| --- | --- |
| CCC[C@@H](O)C1=C(Br)/C(=C/Br)OC1=O | 0.4 (≈ 1.23 µM) |

Test system: Escherichia coli
Experiment: Antimicrobial activity against Escherichia coli at 1 ug
Assay type: functional, organism-based
Details: not given
How it was run: as §1

| Structure (SMILES) | Activity |
| --- | --- |
| CCC[C@@H](O)C1=C(Br)/C(=C/Br)OC1=O | Active |

Test system: ZR-75-1
Experiment: Cytotoxicity against human ZR-75-1 cells
Assay type: functional
Details: read-out: ED50 (the source's name)

| Structure (SMILES) | EC50 [µg/mL] |
| --- | --- |
| CCC[C@@H](O)C1=C(Br)/C(=C/Br)OC1=O | < 0.1 |

Test system: KB
Experiment: Cytotoxicity against vinblastine-sensitive human KB cells
Assay type: functional
Details: read-out: ED50 (the source's name)

| Structure (SMILES) | EC50 [µg/mL] |
| --- | --- |
| CCC[C@@H](O)C1=C(Br)/C(=C/Br)OC1=O | 3.4 (≈ 10.4 µM) |

Test system: Monocyte
Experiment: Inhibition of LPS-stimulated IL1 production in human monocytes
Assay type: functional, cell-based
Details: not given

| Structure (SMILES) | IC50 [µM] |
| --- | --- |
| CCC[C@@H](O)C1=C(Br)/C(=C/Br)OC1=O | 0.6 |

Test system: Escherichia coli
Experiment: Antimicrobial activity against Escherichia coli at 10 ug
Assay type: functional, organism-based
Details: not given
How it was run: as §1

| Structure (SMILES) | Activity |
| --- | --- |
| CCC[C@@H](O)C1=C(Br)/C(=C/Br)OC1=O | Active |

Test system: not listed separately
Experiment: Inhibition of PKC
Details: not given

| Structure (SMILES) | IC50 [µM] |
| --- | --- |
| CCC[C@@H](O)C1=C(Br)/C(=C/Br)OC1=O | 76 |

Test system: Micrococcus luteus
Experiment: Antimicrobial activity against Micrococcus luteus at 1 ug
Assay type: functional, organism-based
Details: not given
How it was run: as §1

| Structure (SMILES) | Activity |
| --- | --- |
| CCC[C@@H](O)C1=C(Br)/C(=C/Br)OC1=O | Active |

Test system: Lu1
Experiment: Cytotoxicity against human Lu1 cells
Assay type: functional
Details: read-out: ED50 (the source's name)

| Structure (SMILES) | EC50 [µg/mL] |
| --- | --- |
| CCC[C@@H](O)C1=C(Br)/C(=C/Br)OC1=O | 0.3 (≈ 0.92 µM) |

Test system: Penicillium oxalicum
Experiment: Antimicrobial activity against Penicillium oxalicum at 0.1 ug
Assay type: functional
Details: read-out: IZ
How it was run: as §1

| Structure (SMILES) | zone of inhibition at 0.1 µg/disc [mm] |
| --- | --- |
| CCC[C@@H](O)C1=C(Br)/C(=C/Br)OC1=O | 6 |

Test system: Bacillus subtilis
Experiment: Antimicrobial activity against Bacillus subtilis at 0.1 ug
Assay type: functional, organism-based
Details: not given
How it was run: as §1

| Structure (SMILES) | Activity |
| --- | --- |
| CCC[C@@H](O)C1=C(Br)/C(=C/Br)OC1=O | Active |

Test system: Mycobacterium avium
Experiment: Antimycobacterial activity against Mycobacterium avium at 128 uM
Assay type: functional, organism-based
Details: not given

| Structure (SMILES) | IC50 [µM] |
| --- | --- |
| CCC[C@@H](O)C1=C(Br)/C(=C/Br)OC1=O | 350 |

Test system: Penicillium oxalicum
Experiment: Antimicrobial activity against Penicillium oxalicum at 0.01 ug
Assay type: functional
Details: not given
How it was run: as §1

| Structure (SMILES) | Activity |
| --- | --- |
| CCC[C@@H](O)C1=C(Br)/C(=C/Br)OC1=O | inactive |

Test system: Micrococcus luteus
Experiment: Antimicrobial activity against Micrococcus luteus at 5 ug
Assay type: functional, organism-based
Details: not given
How it was run: as §1

| Structure (SMILES) | Activity |
| --- | --- |
| CCC[C@@H](O)C1=C(Br)/C(=C/Br)OC1=O | Active |

Test system: LNCaP
Experiment: Cytotoxicity against human LNCAP cells
Assay type: functional
Details: read-out: ED50 (the source's name)

| Structure (SMILES) | EC50 [µg/mL] |
| --- | --- |
| CCC[C@@H](O)C1=C(Br)/C(=C/Br)OC1=O | 0.2 (≈ 0.614 µM) |

Test system: KB
Experiment: Cytotoxicity against vinblastine-resistant human KB cells
Assay type: functional
Details: read-out: ED50 (the source's name)
How it was run: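 The vinblastine-resistant KB-V1 line was tested both with and without added vinblastine in the cultured tumour-cell cytotoxicity panel. Results are reported as ED50.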

| Structure (SMILES) | EC50 [µg/mL] |
| --- | --- |
| CCC[C@@H](O)C1=C(Br)/C(=C/Br)OC1=O | 0.1 (≈ 0.307 µM) |

Test system: Micrococcus luteus
Experiment: Antimicrobial activity against Micrococcus luteus at 10 ug
Assay type: functional, organism-based
Details: not given
How it was run: as §1

| Structure (SMILES) | Activity |
| --- | --- |
| CCC[C@@H](O)C1=C(Br)/C(=C/Br)OC1=O | Active |

Test system: Penicillium oxalicum
Experiment: Antimicrobial activity against Penicillium oxalicum at 1 ug
Assay type: functional
Details: read-out: IZ
How it was run: as §1

| Structure (SMILES) | zone of inhibition at 1 µg/disc [mm] |
| --- | --- |
| CCC[C@@H](O)C1=C(Br)/C(=C/Br)OC1=O | 20 |

Test system: Bacillus subtilis
Experiment: Antimicrobial activity against Bacillus subtilis at 5 ug
Assay type: functional, organism-based
Details: not given
How it was run: as §1

| Structure (SMILES) | Activity |
| --- | --- |
| CCC[C@@H](O)C1=C(Br)/C(=C/Br)OC1=O | Active |

Test system: Bacillus subtilis
Experiment: Antimicrobial activity against Bacillus subtilis at 1 ug
Assay type: functional, organism-based
Details: not given
How it was run: as §1

| Structure (SMILES) | Activity |
| --- | --- |
| CCC[C@@H](O)C1=C(Br)/C(=C/Br)OC1=O | Active |

Test system: Bacillus subtilis
Experiment: Antimicrobial activity against Bacillus subtilis at 10 ug
Assay type: functional, organism-based
Details: not given
How it was run: as §1

| Structure (SMILES) | Activity |
| --- | --- |
| CCC[C@@H](O)C1=C(Br)/C(=C/Br)OC1=O | Active |

Test system: not listed separately
Experiment: Inhibition of TK assessed as residual activity at 200 ug/ml
Details: not given
How it was run: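 The enzyme was tyrosine kinase p56lck, with test compounds at 200 μg/mL. The read-out is the remaining enzyme activity.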

| Structure (SMILES) | Activity [%] |
| --- | --- |
| CCC[C@@H](O)C1=C(Br)/C(=C/Br)OC1=O | 3.4 |

Test system: Escherichia coli
Experiment: Antimicrobial activity against Escherichia coli at 5 ug
Assay type: functional, organism-based
Details: not given
How it was run: as §1

| Structure (SMILES) | Activity |
| --- | --- |
| CCC[C@@H](O)C1=C(Br)/C(=C/Br)OC1=O | Active |
